This experiment can be described thus: Inhibition of recombinant CAMK2 expressed in Sf9 cells after 20 mins. The method, boiled down:
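Baculovirus-expressed CaMKII from infected Sf9 cells (harvested day 3), purified on calmodulin affinity resin. Assayed in 25 mM Tris–HCl pH 7.5, 2 mM DTT, 10 mM MgCl₂, 0.1% CHAPS, 1 mM CaCl₂ with autocamtide-2 substrate, CaM and [γ-³³P]ATP (350–1500 cpm/pmol); 20 min, 30 °C. Reaction spotted onto P30 filtermat, washed with 75 mM phosphoric acid, counted by scintillation.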
In the case of `COc1ccc(C(=O)c2cc3cc(O)ccc3[nH]2)cc1`, the IC50 was above 10 µM.
Then `O=C(c1ccc(Oc2ccccc2)cc1)c1cc2cc(O)ncc2[nH]1`, with 6.8 µM; and `CC(=O)N1CCC(Oc2ccc(C(=O)c3cc4cc(O)ccc4[nH]3)cc2)CC1`, with 9.9 µM.
As to `O=C(c1ccc(OC2CCNCC2)cc1)c1cc2cc(O)ccc2[nH]1`, the IC50 is above 10 µM.
To `O=C(c1ccc(Oc2ccccc2)cc1)c1cc2nc(O)ccc2[nH]1` belongs above 10 µM; to `O=C(c1ccc(Oc2ccccc2)cc1)c1cc2ccccc2[nH]1`, 7.5 µM.
Then `Cn1c(C(=O)c2ccc(Oc3ccccc3)cc2)cc2cc(O)ccc21`, with 1.3 µM; and `O=C(c1ccccc1)c1cc2cc(O)ccc2[nH]1`, with 10 µM.
Then `O=C(c1ccc(OC2CCOC2)cc1)c1cc2cc(O)ccc2[nH]1` (stereo unspecified), with 6.8 µM; and `O=C(c1ccc(OC2CCCC2)cc1)c1cc2cc(O)ccc2[nH]1`, with 3.9 µM; and `O=C(c1cccc(Oc2ccccc2)c1)c1cc2cc(O)ccc2[nH]1`, with 1.7 µM.
Take `Cc1ccc(C(=O)c2cc3cc(O)ccc3[nH]2)cc1`: the 50% inhibitory concentration (IC50) came to 8.8 µM.
Then `O=C(c1ccc(Oc2ccccc2)cc1)c1cc2cc(O)ccc2n1CCO`, with 1.9 µM.
To `O=C(c1ccc(Cl)cc1)c1cc2cc(O)ccc2[nH]1` belongs above 10 µM.
To `O=C(c1ccc(OC2CCCCC2)cc1)c1cc2cc(O)ccc2[nH]1` belongs 2.3 µM.
Take `O=C(c1ccc(Oc2ccccc2)cc1)c1cc2ccc(O)cc2[nH]1`: the 50% inhibitory concentration (IC50) turned out to be 2.3 µM.
Turning to `CCOC(=O)Cn1c(C(=O)c2ccc(Oc3ccccc3)cc2)cc2cc(O)ccc21`, the IC50 turned out to be 0.77 µM.
Then `CN1CCC(Oc2ccc(C(=O)c3cc4cc(O)ccc4[nH]3)cc2)CC1`, with above 10 µM.
To `O=C(O)Cn1c(C(=O)c2ccc(Oc3ccccc3)cc2)cc2cc(O)ccc21` belongs 1.8 µM.
Take `O=C(c1ccc(Oc2ccccc2)cc1)c1cc2cc(O)ccc2[nH]1`: the 50% inhibitory concentration (IC50) amounted to 0.61 µM.
`O=C(c1cc2cc(O)ccc2[nH]1)c1ccccc1Oc1ccccc1`: the IC50 worked out at 1.8 µM.
Then `O=C(c1ccc(OC(F)(F)F)cc1)c1cc2cc(O)ccc2[nH]1`, with above 10 µM; and `O=C(c1ccc(Oc2ccccc2)cc1)c1cc2cc(O)ccc2n1S(=O)(=O)c1ccccc1`, with above 10 µM; and `O=C(c1ccc(-c2ccccc2)cc1)c1cc2cc(O)ccc2[nH]1`, with 6.4 µM.
In the case of `COc1ccc(S(=O)(=O)N(CCO)c2ccccc2CN(C)C/C=C/c2ccc(Cl)cc2)cc1`, the IC50 stood at 1.6 µM.
Then `O=C(c1ccc(F)cc1)c1cc2cc(O)ccc2[nH]1`, with above 10 µM.

The values are drawn from ChEMBL document CHEMBL1681654, “Structure and activity relationship of 2-(substituted benzoyl)-hydroxyindoles as novel CaMKII inhibitors” (Bioorg Med Chem Lett, 2011).
